# From ChEMBL document CHEMBL4038350 (J Med Chem, 2017)
# Non-standard residues stand in square brackets, D forms with d. Residues, ends and D or L forms follow the SMILES beside them.
# Assays:
# Format in all cases: functional, cell-based
# [1] = molecular target: Melanocyte-stimulating hormone receptor (Mus musculus) (UniProt Q01727); test: Agonist activity at mouse melanocortin receptor 1 expressed in HEK293 cells assessed as increase in cAMP accumulation at 100 uM after 2 hrs by AlphaScreen assay relative to control
# How it was run: (§1)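 Cyclic peptides were dissolved in DMSO. Receptor-expressing HEK293 cells in IBMX-containing stimulation buffer (pH 7.4) were stimulated for 2 h at room temperature. cAMP was then detected by competitive AlphaScreen after a 2 h lysis/bead step. […] Values come from at least three independent experiments.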
# Melanocortin receptor 3 [2] = molecular target: T1, Melanocortin receptor 3 (Mus musculus, UniProt P33033); test: Antagonist activity at mouse melanocortin receptor 3 expressed in HEK293 cells assessed as inhibition of NDP-MSH-induced cAMP accumulation after 2 hrs by AlphaScreen assay; details: read-out: pA2 (converted)
# Melanocortin receptor 4 [3] = molecular target: T2, Melanocortin receptor 4 (Mus musculus, UniProt P56450); test: Antagonist activity at mouse melanocortin receptor 4 expressed in HEK293 cells assessed as inhibition of NDP-MSH-induced cAMP accumulation after 2 hrs by AlphaScreen assay; details: read-out: pA2 (converted)
# Melanocortin receptor 4 [4] = molecular target: T2, Melanocortin receptor 4; test: Agonist activity at mouse melanocortin receptor 4 expressed in HEK293 cells assessed as increase in cAMP accumulation after 2 hrs by AlphaScreen assay
# Melanocortin receptor 3 [5] = molecular target: T1, Melanocortin receptor 3; test: Agonist activity at mouse melanocortin receptor 3 expressed in HEK293 cells assessed as increase in cAMP accumulation after 2 hrs by AlphaScreen assay
# [6] = molecular target: Melanocortin receptor 5 (Mus musculus) (UniProt P41149); test: Inverse agonist activity at mouse melanocortin receptor 5 expressed in HEK293 cells assessed as decrease in cAMP accumulation at 510 nM after 2 hrs by AlphaScreen assay relative to control; parameters: scale not given: the % may be the effect or the level left
# How it was run: (§2)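 In mouse MC5R-HEK293 cells, cAMP was measured by AlphaScreen after 2 h peptide exposure (10−4 to 10−13 M) at room temperature. Each replicate was normalized to its signal at 10−10 M. For sigmoidal curves, percent inverse agonism was the change from basal to the high-concentration plateau. Apparent potency was taken as the curve inflection point. Three independent experiments were run.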
# [7] = molecular target: Melanocortin receptor 4 (Mus musculus) (UniProt P56450); test: Agonist activity at mouse melanocortin receptor 4 expressed in HEK293 cells assessed as increase in cAMP accumulation at 100 uM after 2 hrs by AlphaScreen assay; how it was run: as §1
# [8] = molecular target: Melanocortin receptor 5 (Mus musculus) (UniProt P41149); test: Agonist activity at mouse melanocortin receptor 5 expressed in HEK293 cells assessed as increase in cAMP accumulation at 100 uM after 2 hrs by AlphaScreen assay relative to control; how it was run: as §1
# [9] = molecular target: Melanocortin receptor 3 (Mus musculus) (UniProt P33033); test: Agonist activity at mouse melanocortin receptor 3 expressed in HEK293 cells assessed as increase in cAMP accumulation at 100 uM after 2 hrs by AlphaScreen assay relative to control; how it was run: as §1
# [10] = molecular target: Melanocyte-stimulating hormone receptor (Mus musculus, UniProt Q01727); test: Agonist activity at mouse melanocortin receptor 1 expressed in HEK293 cells assessed as increase in cAMP accumulation after 2 hrs by AlphaScreen assay
# How it was run: (§3)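 Donor beads and biotin-cAMP in lysis buffer followed for 2 h. The AlphaScreen signal was read. EC50 came from nonlinear least-squares fits, duplicates, at least three independent experiments.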
# [11] = molecular target: Melanocortin receptor 5 (Mus musculus) (UniProt P41149); test: Inverse agonist activity at mouse melanocortin receptor 5 expressed in HEK293 cells assessed as decrease in cAMP accumulation at 100 uM after 2 hrs by AlphaScreen assay relative to control; parameters: scale not given: the % may be the effect or the level left
# How it was run: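 Each replicate was normalized to its own signal at 10−10 M (basal). Where no plateau appeared, inverse agonism was reported as percent decrease from basal at 100 μM. Values are from three independent experiments.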
# Melanocortin receptor 5 = Melanocortin receptor 5 (Mus musculus, UniProt P41149); test: Agonist activity at mouse melanocortin receptor 5 expressed in HEK293 cells assessed as increase in cAMP accumulation after 2 hrs by AlphaScreen assay; how it was run: as §3
# [12] = molecular target: Melanocortin receptor 5 (Mus musculus) (UniProt P41149); test: Inverse agonist activity at mouse melanocortin receptor 5 expressed in HEK293 cells assessed as decrease in cAMP accumulation at 110 nM after 2 hrs by AlphaScreen assay relative to control; parameters: scale not given: the % may be the effect or the level left; how it was run: as §2
# [13] = molecular target: Melanocortin receptor 5 (Mus musculus) (UniProt P41149); test: Inverse agonist activity at mouse melanocortin receptor 5 expressed in HEK293 cells assessed as decrease in cAMP accumulation at 700 nM after 2 hrs by AlphaScreen assay relative to control; parameters: scale not given: the % may be the effect or the level left; how it was run: as §2
# T1 sequence (P33033 whole entry): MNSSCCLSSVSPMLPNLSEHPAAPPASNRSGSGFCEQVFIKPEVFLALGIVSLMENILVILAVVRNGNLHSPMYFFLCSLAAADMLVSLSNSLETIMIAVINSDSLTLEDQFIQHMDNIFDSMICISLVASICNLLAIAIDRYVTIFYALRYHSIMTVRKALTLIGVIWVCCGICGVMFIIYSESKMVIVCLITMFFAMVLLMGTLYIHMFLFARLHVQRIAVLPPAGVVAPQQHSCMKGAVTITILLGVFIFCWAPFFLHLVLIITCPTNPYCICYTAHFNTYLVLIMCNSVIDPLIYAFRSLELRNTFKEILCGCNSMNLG
# T2 sequence (P56450 whole entry): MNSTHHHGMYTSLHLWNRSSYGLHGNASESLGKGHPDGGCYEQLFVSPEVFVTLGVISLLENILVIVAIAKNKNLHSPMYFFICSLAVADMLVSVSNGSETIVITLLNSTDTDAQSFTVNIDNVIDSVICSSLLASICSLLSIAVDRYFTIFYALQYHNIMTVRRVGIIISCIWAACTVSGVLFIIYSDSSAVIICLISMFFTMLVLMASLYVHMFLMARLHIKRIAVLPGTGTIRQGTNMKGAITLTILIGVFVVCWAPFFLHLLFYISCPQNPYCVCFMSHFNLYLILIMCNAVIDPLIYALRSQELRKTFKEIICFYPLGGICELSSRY
# Melanocortin receptor 5 (Mus musculus), sequence (P41149 whole entry): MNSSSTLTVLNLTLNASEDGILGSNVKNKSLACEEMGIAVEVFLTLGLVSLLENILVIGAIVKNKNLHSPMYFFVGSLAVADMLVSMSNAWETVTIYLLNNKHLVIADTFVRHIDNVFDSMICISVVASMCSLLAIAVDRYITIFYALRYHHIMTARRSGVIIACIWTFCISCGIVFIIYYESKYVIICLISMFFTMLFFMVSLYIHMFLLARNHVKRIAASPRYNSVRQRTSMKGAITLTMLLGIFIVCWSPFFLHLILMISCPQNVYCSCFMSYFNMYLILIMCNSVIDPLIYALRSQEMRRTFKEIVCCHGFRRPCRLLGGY
# Melanocyte-stimulating hormone receptor (Mus musculus), sequence (Q01727 whole entry, looked up): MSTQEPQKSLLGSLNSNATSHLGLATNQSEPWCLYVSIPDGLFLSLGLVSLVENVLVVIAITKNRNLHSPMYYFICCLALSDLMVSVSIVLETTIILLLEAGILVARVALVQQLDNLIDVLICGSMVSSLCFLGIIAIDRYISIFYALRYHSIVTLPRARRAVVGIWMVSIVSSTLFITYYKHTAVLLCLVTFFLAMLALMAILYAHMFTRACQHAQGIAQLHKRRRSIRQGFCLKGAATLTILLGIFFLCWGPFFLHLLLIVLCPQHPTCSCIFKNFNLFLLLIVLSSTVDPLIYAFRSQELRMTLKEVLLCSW
# Melanocyte-stimulating hormone receptor, sequence (Q01727 whole entry): as the sequence (Q01727 whole entry, looked up) above
# Melanocortin receptor 5, sequence (P41149 whole entry): as the sequence (P41149 whole entry) above
# Melanocortin receptor 3 (Mus musculus), sequence (P33033 whole entry): as the sequence (P33033 whole entry) above
# Melanocortin receptor 4 (Mus musculus), sequence (P56450 whole entry): as the sequence (P56450 whole entry) above
SMILES,Activity [1],Kb (Melanocortin receptor 3 [2]),Kb (Melanocortin receptor 4 [3]),EC50 (Melanocortin receptor 4 [4]),EC50 (Melanocortin receptor 3 [5]),Activity [6],Activity [7],Activity [8],Activity [9],EC50 [10],Activity [11],EC50 (Melanocortin receptor 5),Activity [12],Activity [13]
CC(C)[C@@H]1NC(=O)[C@H](Cc2ccccc2)NC(=O)[C@H](Cc2ccccc2)NC(=O)[C@H](CCCNC(=N)N)NC(=O)[C@@H]2CCCN2C(=O)[C@H]2CCCN2C(=O)[C@H](Cc2ccccc2)NC(=O)[C@H](C)NC1=O,55%,> 3160 nM,1260 nM,> 100 µM,> 100 µM,25%,,,,,,,,
N=C(N)NCCC[C@@H]1NC(=O)[C@@H]2CCCN2C(=O)[C@H]2CCCN2C(=O)[C@H](Cc2ccccc2)NC(=O)[C@H](Cc2ccccc2)NC(=O)[C@H](CC(N)=O)NC(=O)[C@H](Cc2ccccc2)NC(=O)[C@H](Cc2ccccc2)NC1=O,70%,1910 nM,1950 nM,,,,35%,25%,35%,,,,,
N=C(N)NCCC[C@@H]1NC(=O)[C@@H]2CCCN2C(=O)[C@H]2CCCN2C(=O)[C@H](Cc2ccccc2)NC(=O)CNC(=O)[C@H](CC(N)=O)NC(=O)[C@H](Cc2ccccc2)NC(=O)[C@H](Cc2ccccc2)NC1=O (cyclo(RFFNGF[dP]P)),,> 3160 nM,794 nM,> 100 µM,> 100 µM,,,,,> 100 µM,35%,,,
C[C@@H]1NC(=O)[C@H](CC(=O)O)NC(=O)[C@H](Cc2ccccc2)NC(=O)[C@H](Cc2ccccc2)NC(=O)[C@H](CCCNC(=N)N)NC(=O)[C@@H]2CCCN2C(=O)[C@H]2CCCN2C(=O)[C@H](Cc2ccccc2)NC1=O,,> 3160 nM,162 nM,> 100 µM,> 100 µM,,,,,> 100 µM,25%,,,
N=C(N)NCCC[C@@H]1NC(=O)[C@@H]2CCCN2C(=O)[C@H]2CCCN2C(=O)[C@H](Cc2ccccc2)NC(=O)[C@H](CCC(=O)O)NC(=O)[C@H](CC(N)=O)NC(=O)[C@H](Cc2ccccc2)NC(=O)[C@H](Cc2ccccc2)NC1=O (cyclo(RFFNEF[dP]P)),60%,> 3160 nM,> 3160 nM,> 100 µM,> 100 µM,,,,,,,> 100 µM,,
N=C(N)NCCC[C@@H]1NC(=O)[C@@H]2CCCN2C(=O)[C@H]2CCCN2C(=O)[C@H](Cc2ccccc2)NC(=O)[C@H](CO)NC(=O)[C@H](CC(N)=O)NC(=O)[C@H](Cc2ccccc2)NC(=O)[C@H](Cc2ccccc2)NC1=O (cyclo(RFFNSF[dP]P)),,631 nM,6.31 nM,> 100 µM,> 100 µM,,,,,> 100 µM,30%,,,
C[C@@H]1NC(=O)[C@@H](CN)NC(=O)[C@H](Cc2ccccc2)NC(=O)[C@H](Cc2ccccc2)NC(=O)[C@H](CCCNC(=N)N)NC(=O)[C@@H]2CCCN2C(=O)[C@H]2CCCN2C(=O)[C@H](Cc2ccccc2)NC1=O,,200 nM,,,> 100 µM,,,,,> 100 µM,,,10%,
CCCC[C@@H]1NC(=O)[C@H](Cc2ccccc2)NC(=O)[C@H](Cc2ccccc2)NC(=O)[C@H](CCCNC(=N)N)NC(=O)[C@@H]2CCCN2C(=O)[C@H]2CCCN2C(=O)[C@H](Cc2ccccc2)NC(=O)[C@H](C)NC1=O,,> 3160 nM,126 nM,> 100 µM,> 100 µM,,,,,> 100 µM,,> 100 µM,,
C[C@@H]1NC(=O)[C@H](CCC(=O)O)NC(=O)[C@H](Cc2ccccc2)NC(=O)[C@H](Cc2ccccc2)NC(=O)[C@H](CCCNC(=N)N)NC(=O)[C@@H]2CCCN2C(=O)[C@H]2CCCN2C(=O)[C@H](Cc2ccccc2)NC1=O,,> 3160 nM,100 nM,> 100 µM,> 100 µM,,,,,20.5 µM,,,,10%
